According to ChEMBL document CHEMBL3046667, “Synthesis and herbicidal activity evaluation of novel β-carboline derivatives” (Molecules, 2012):
pEC50: −log10 of the molar value.

How the values were obtained:
Echinochloa crus-galli [1] = test: Herbicidal activity against Echinochloa crus-galli (barnyard grass) assessed as growth inhibition at 10 ug/ml; format: functional; conditions: read-out: GI
Summary of the method: (§1)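 Compounds formulated as 10 g/L emulsified concentrates (DMSO solvent, Tween-80 emulsifier), diluted in water and applied to pot-grown plants in a greenhouse (23 ± 1 °C, 60 ± 5% RH, 8 h/day photoperiod). Distilled water and 2,4-D serve as references. Shoot height, root length and fresh weight are measured per cup. Percent inhibition is taken relative to water; mean of three repeats.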

[2] = system: Brassica rapa subsp. oleifera; test: Herbicidal activity against Brassica rapa subsp. oleifera assessed as growth inhibition at 100 ug/ml; format: functional; conditions: read-out: GI; summary of the method: as §1
Echinochloa crus-galli [3] = test: Herbicidal activity against Echinochloa crus-galli (barnyard grass) assessed as growth inhibition at 100 ug/ml; format: functional; conditions: read-out: GI; summary of the method: as §1
[4] = system: Brassica rapa subsp. oleifera; test: Herbicidal activity against Brassica rapa subsp. oleifera assessed as growth inhibition at 10 ug/ml; format: functional; conditions: read-out: GI; summary of the method: as §1
Echinochloa crus-galli [5] = test: Herbicidal activity against Echinochloa crus-galli (barnyard grass); format: functional, organism-based; summary of the method: as §1
[6] = system: Brassica rapa subsp. oleifera; test: Herbicidal activity against Brassica rapa subsp. oleifera; format: functional, organism-based; summary of the method: as §1

| SMILES | inhibition of growth at 10 µg/mL (Echinochloa crus-galli [1]) | inhibition of growth at 100 µg/mL [2] | inhibition of growth at 100 µg/mL (Echinochloa crus-galli [3]) | inhibition of growth at 10 µg/mL [4] | pEC50 (Echinochloa crus-galli [5]) | pEC50 [6] |
| --- | --- | --- | --- | --- | --- | --- |
| COc1ccc2c(c1)[nH]c1c(C)nccc12 [HARMINE] | 10.8% | 53.7% | 32.5% | 20.2% | – | – |
| O=C(N/N=C\c1ccc(C(F)(F)F)cc1)c1cc2c([nH]c3ccccc32)c(-c2ccc(Cl)cc2)n1 | 24.1% | 93.7% | 57.9% | 66.9% | – | – |
| O=C(N/N=C\c1ccc(C(F)(F)F)cc1)c1cc2c([nH]c3ccccc32)c(-c2ccccc2)n1 | 27.9% | 100% | 60.3% | 57.9% | 4.85 | 4.85 |
| O=C(NN=C(c1ccccc1)c1ccccc1)c1cc2c(cn1)[nH]c1ccccc12 | 0% | 10.5% | 0% | 0% | – | – |
| O=C(O)COc1ccc(Cl)cc1Cl [2,4-DICHLOROPHENOXYACETIC ACID] | 100% | 100% | 100% | – | – | – |
| O=C(N/N=C\Nc1ccc(C(F)(F)F)cc1)C1Cc2c([nH]c3ccccc23)CN1 (stereo not drawn) | 0% | 16.4% | 0% | 0% | – | – |
| Cc1n[nH]c(Cl)c1/C=N\NC(=O)c1cc2c(cn1)[nH]c1ccccc12 | 6.34% | 90.8% | 28.1% | 32.2% | – | – |
| O=C(N/N=C\c1ccc([N+](=O)[O-])cc1)c1cc2c(cn1)[nH]c1ccccc12 | 24.6% | 85.4% | 43.2% | 30.9% | – | – |
| O=C(N/N=C\c1ccccc1)c1cc2c(cn1)[nH]c1ccccc12 | 11.8% | 55.6% | 35.9% | 18.1% | – | – |
| COc1cc(/C=N\NC(=O)c2cc3c(cn2)[nH]c2ccccc23)cc(OC)c1OC | 15.1% | 58.4% | 37.1% | 16.3% | – | – |
| O=C(N/N=C\c1ccc(Cl)cc1)c1cc2c(cn1)[nH]c1ccccc12 | 0% | 47.3% | 0% | 18% | – | – |
| O=C(N/N=C\c1ccccc1)c1cc2c([nH]c3ccccc32)c(-c2ccc(Cl)cc2)n1 | 16.7% | 91.7% | 43.7% | 67% | – | – |
| COc1ccc(/C=N\NC(=O)c2cc3c(cn2)[nH]c2ccccc23)cc1 | 17.5% | 71.6% | 29.6% | 24.7% | – | – |
| COc1cc(/C=N\NC(=O)c2cc3c(cn2)[nH]c2ccccc23)ccc1O | 13.3% | 63.2% | 33% | 27.4% | – | – |
| O=C(N/N=C\c1ccco1)c1cc2c(cn1)[nH]c1ccccc12 | 0% | 17.9% | 0% | 2.59% | – | – |
| O=C(N/N=C\c1ccccc1O)c1cc2c(cn1)[nH]c1ccccc12 | 18.1% | 50.1% | 47.6% | 19.4% | – | – |
| COc1cc(OC)c(/C=N\NC(=O)c2cc3c(cn2)[nH]c2ccccc23)c(OC)c1 | 0% | 42.7% | 12.6% | 13.8% | – | – |
| O=C(N/N=C\Nc1ccc(C(F)(F)F)cc1)c1cc2c(cn1)[nH]c1ccccc12 | 0% | 23.7% | 0% | 7.52% | – | – |
| O=C(N/N=C\c1ccccc1)c1cc2c([nH]c3ccccc32)c(-c2ccccc2)n1 | 30.4% | 100% | 73.9% | 62.1% | 5.32 | 5.32 |
| O=C(N/N=C\c1ccc(C(F)(F)F)cc1)c1cc2c([nH]c3ccccc32)c(-c2ccc(C(F)(F)F)cc2)n1 | 9.76% | 76.5% | 35.7% | 35.4% | – | – |
| O=C(N/N=C\c1ccccc1)C1Cc2c([nH]c3ccccc23)CN1 (stereo not drawn) | 0% | 25.3% | 15% | 3.75% | – | – |
| O=C(N/N=C\c1ccccc1)c1cc2c([nH]c3ccccc32)c(-c2ccc(C(F)(F)F)cc2)n1 | 19.4% | 82.3% | 31.2% | 27.1% | – | – |
| COc1cc(/C=N\NC(=O)C2Cc3c([nH]c4ccccc34)CN2)cc(OC)c1OC (stereo not drawn) | 2.51% | 33.5% | 23.8% | 5.28% | – | – |
| COc1ccc(/C=N\NC(=O)C2Cc3c([nH]c4ccccc34)CN2)cc1 (stereo not drawn) | 0% | 37.1% | 8.62% | 8.69% | – | – |
| Cc1nc(C(=O)N/N=C\c2ccccc2)cc2c1[nH]c1ccccc12 | 21.9% | 87% | 51.5% | 37.2% | – | – |
